We go through eight molecules from ChEMBL document CHEMBL1124381, “Studies on angiotensin converting enzyme inhibitors. 4. Synthesis and angiotensin converting enzyme inhibitory activities of 3-acyl-1-alkyl-2-oxoimidazolidine-4-carboxylic acid derivatives” (J Med Chem, 1989).

Assay [1] concerns Rattus norvegicus. Nature of the assay: Maximum inhibitory effect on Angiotensin I induced pressor responses in anesthetized normotensive rats with 10 ug/kg dose of compound given intra venously. It counts as functional.
Assay [2] has as its system Rattus norvegicus. The assay can be described thus: Maximum inhibitory effect of on Angiotensin I induced pressor responses in anesthetized normotensive rats with 1.0 mg/Kg dose of compound given perorally. The format is functional. The following applies: po. The essentials:
(§1)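 Male Wistar slc rats, 300-400 g, anesthetized, fasted 18-20 h. Drug given orally in distilled water once a constant angiotensin I pressor rise was confirmed. […] ID50 from a linear regression curve. Maximum inhibition reported.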

The species entered for assay [3] is Rattus norvegicus. The assay can be described thus: Change in systolic blood pressure. The format is functional, Artery. The method in brief:
(§2)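 Male NCrj SHRs, 18-22 weeks old, about 350 g, baseline systolic pressure 180-200 mmHg, fasted 18-20 h. Drug given orally in distilled water at 1, 2, 5 or 10 mg/kg; vehicle 4 mL/kg. Systolic pressure by tail plethysmograph. Initial value, maximum, time of maximum, change and duration of significant fall recorded; mean ± SE.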

The test system of assay [4] is Rattus norvegicus. The assay can be described thus: Maximum inhibitory effect of on Angiotensin I induced pressor responses in anesthetized normotensive rats with 0.5 mg/Kg dose of compound given perorally. The format is functional. Conditions: po. The essentials: as §1
Assay [5] has as its system Rattus norvegicus. Nature of the assay: Initial systolic blood pressure in spontaneously hypertensive rats after administration of 10 mg/kg of compound perorally. The format is functional, Artery. The following applies: route oral. The essentials: as §2
In assay [6] the test system is Rattus norvegicus. Nature of the assay: The time required for the maximal fall in blood pressure after administration of the compound. It counts as functional. The essentials: as §2
In assay [7] the test system is Rattus norvegicus. The assay can be described thus: Initial systolic blood pressure in spontaneously hypertensive rats after administration of 1 mg/kg of compound perorally. The format is functional, Artery. The following applies: route oral. The essentials:
as §2

For assay [8], the system named is Rattus norvegicus. Nature of the assay: Initial systolic blood pressure in spontaneously hypertensive rats after administration of 5 mg/kg of compound perorally. The format is functional, Artery. Conditions: route oral. The method in brief: as §2
Assay [9] has as its system Rattus norvegicus. Nature of the assay: Maximum inhibitory effect of on Angiotensin I induced pressor responses in anesthetized normotensive rats with 0.2 mg/Kg dose of compound given perorally. The format is functional. The following applies: po. The method in brief:
as §1

For assay [10], the species on record is Rattus norvegicus. Nature of the assay: Inhibitory effect of on Angiotensin I induced pressor responses in normotensive rats when given perorally. The following applies: po, read-out: ID50 (the source's name). The format is functional. The method in brief:
as §1

The test system of assay [11] is Rattus norvegicus. Nature of the assay: Initial systolic blood pressure in spontaneously hypertensive rats after administration of 2 mg/kg of compound perorally. The format is functional, Artery. Conditions: route oral. The method in brief: as §2
The species named for assay [12] is Rattus norvegicus. Nature of the assay: The duration time of the hypotensive effect showing statistically significant difference from initial value was determined. The format is functional. The method in brief: as §2
Assay [13] concerns Rattus norvegicus. Nature of the assay: Maximum inhibitory effect on Angiotensin I induced pressor responses in anesthetized normotensive rats with 1.0 mg/Kg dose of compound given perorally. It counts as functional. Conditions: po. The essentials: as §1
Assay [14] deals with Rattus norvegicus. Nature of the assay: Maximum effect on systolic blood pressure in spontaneously hypertensive rats after administration of 1 mg/kg of compound perorally. The format is functional, Artery. Conditions: route oral. The essentials:
as §2

For assay [15], the species on record is Rattus norvegicus. Nature of the assay: Inhibitory effect on Angiotensin I induced pressor responses in normotensive rats when given perorally. The format is functional. Conditions: po, read-out: ID50 (the source's name). The method in brief:
as §1

In assay [16] the test system is Rattus norvegicus. Nature of the assay: Maximum inhibitory effect on Angiotensin I induced pressor responses in anesthetized normotensive rats with 0.2 mg/Kg dose of compound given perorally. The format is functional. The following applies: po. The essentials: as §1
In assay [17] the test system is Rattus norvegicus. Nature of the assay: Maximum effect on systolic blood pressure in spontaneously hypertensive rats after administration of 5 mg/kg of compound perorally. The format is functional, Artery. The following applies: route oral. The method in brief:
as §2

For assay [18], the system named is Rattus norvegicus. The assay can be described thus: Maximum inhibitory effect on Angiotensin I induced pressor responses in anesthetized normotensive rats with 0.5 mg/Kg dose of compound given perorally. The format is functional. Conditions: po. The essentials: as §1
Assay [19] concerns Rattus norvegicus. Nature of the assay: Maximum effect on systolic blood pressure in spontaneously hypertensive rats after administration of 2 mg/kg of compound perorally. The format is functional, Artery. Conditions: route oral. The method in brief:
as §2

Assay [20] relates to Rattus norvegicus. The assay can be described thus: Maximum effect on systolic blood pressure in spontaneously hypertensive rats after administration of 10 mg/kg of compound perorally. It counts as functional, Artery. The following applies: route oral. The method in brief:
as §2

Assay [21] has as its system Rattus norvegicus. Nature of the assay: Maximum inhibitory effect on Angiotensin I induced pressor responses in anesthetized normotensive rats with 10 ug/kg dose of compound given intravenously. The format is functional. The following applies: iv.

Values joined by “and” are separate entries in the source; they are usually repeats but may differ in a detail not shown here. Equal entries are not always repeated.

A word on the inhibition in vivo: it is the relative decrease from the control value, in per cent. As to `C[C@H](N[C@@H](CCc1ccccc1)C(=O)O)C(=O)N1C(=O)N(Cc2ccccc2)C[C@H]1C(=O)O`, in the assay on Rattus norvegicus [1], the inhibition in vivo at 0.01 mg/kg stood at 39%.

For the molecule `CCCCCCCC[C@H](N[C@@H](C)C(=O)N1C(=O)N(C)C[C@H]1C(=O)O)C(=O)O`, the inhibition in vivo at 0.01 mg/kg with Rattus norvegicus [1] is 53.4%. Besides, the inhibition in vivo at 1 mg/kg in the assay with Rattus norvegicus [2] was found to be 18.4%.

For the molecule `CCCCCCCC[C@H](N[C@@H](C)C(=O)N1C(=O)N(Cc2ccccc2)C[C@H]1C(=O)O)C(=O)O`, the inhibition in vivo at 0.01 mg/kg in the assay with Rattus norvegicus [1] was determined as 41%.

For the molecule `CCCCCCCC[C@H](N[C@@H](C)C(=O)N1C(=O)N(C)C[C@H]1C(=O)O)C(=O)OCC`, the inhibition in vivo at 1 mg/kg in the assay with Rattus norvegicus [2] stood at 56.2%.

Regarding `CCOC(=O)[C@H](CCc1ccccc1)N[C@@H](C)C(=O)N1C(=O)N(C)C[C@H]1C(=O)O`, in the assay listed under Rattus norvegicus [3], the Change is -25 [middle of 4 runs]. In the assay on Rattus norvegicus [4], the inhibition in vivo at 0.5 mg/kg was 62.7%. Also, the Systolic blood pressure with Rattus norvegicus [5] was 192 mmHg; with Rattus norvegicus [7] (1 mg/kg), 190 mmHg and 190.8 mmHg; with Rattus norvegicus [8] (5 mg/kg) it was 191.4 mmHg and 164.3 mmHg; in the assay with Rattus norvegicus [11] (2 mg/kg), 165.8 mmHg and 192.5 mmHg. In addition, the Time with Rattus norvegicus [6] is 3 h and 6 h. Also, in the assay on Rattus norvegicus [9], the inhibition in vivo at 0.2 mg/kg was 52%. In addition, the ED50 in the assay filed under Rattus norvegicus [10] is 0.24 mg/kg. The molecule further displayed a Duration in the assay listed under Rattus norvegicus [12] of more than 9 h.

For `CCOC(=O)[C@H](CCc1ccccc1)N[C@@H](C)C(=O)N1CCC[C@H]1C(=O)O`, the inhibition in vivo at 1 mg/kg in the assay on Rattus norvegicus [13] is 69.8%. In addition, the Systolic blood pressure is 178.3 mmHg in the assay with Rattus norvegicus [14]; 193.3 mmHg in the assay with Rattus norvegicus [5]; 166.7 mmHg in the assay on Rattus norvegicus [17]; 190.8 mmHg in the assay with Rattus norvegicus [7]; 190 mmHg in the assay with Rattus norvegicus [8]; 168.6 mmHg in the assay on Rattus norvegicus [19]. For the same molecule, the Systolic blood pressure in the assay on Rattus norvegicus [20] is 165 mmHg; in the assay on Rattus norvegicus [11] it was 192.9 mmHg. Also, in the assay listed under Rattus norvegicus [3], the Change is -23.3 [middle of 4 runs]. The ED50 in the assay filed under Rattus norvegicus [15] worked out at 0.3 mg/kg. In addition, the inhibition in vivo at 0.2 mg/kg with Rattus norvegicus [16] turned out to be 42.9%. Besides, in the assay on Rattus norvegicus [18], the inhibition in vivo at 0.5 mg/kg turned out to be 50.5%. In the assay with Rattus norvegicus [6], the Time is 3 h and 6 h. Also, the Duration in the assay filed under Rattus norvegicus [12] is more than 9 h.

On to `C[C@H](N[C@@H](CCc1ccccc1)C(=O)O)C(=O)N1C(=O)N(C)C[C@H]1C(=O)O`, for which the inhibition in vivo at 0.01 mg/kg with Rattus norvegicus [1] came out at 62.4%. In addition, the inhibition in vivo at 0.2 mg/kg in the assay on Rattus norvegicus [9] is -7.2%. The inhibition in vivo at 1 mg/kg with Rattus norvegicus [2] amounted to 26.3%.

As to `C[C@H](N[C@@H](CCc1ccccc1)C(=O)O)C(=O)N1CCC[C@H]1C(=O)O` [ENALAPRILAT ANHYDROUS], in the assay with Rattus norvegicus [21], the inhibition in vivo at 0.01 mg/kg worked out at 54.5%.
